# Experimental data taken from ChEMBL document CHEMBL1135676, “Comparative molecular field analysis of substrates for an aryl sulfotransferase based on catalytic mechanism and protein homology modeling” (J Med Chem, 2002).
# Molecular target: Sulfotransferase 1A1 (Rattus norvegicus, UniProt P17988)
# Assay: Ratio of kcat/Km determined for catalytic efficiency in sulfonation against AST IV
# Procedure, shortened: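 Recombinant rat hepatic AST IV, expressed in E. coli and purified. Each reaction held 1.0 μg enzyme, 0.2 mM PAPS, 8.3 mM 2-mercaptoethanol, varying substrate and 0.25 M potassium phosphate at pH 7.0. Mixtures were preincubated 2 min at 37 °C, started with enzyme, run 10 min at 37 °C and stopped with methanol. Substrate-dependent PAP formation was read by HPLC and corrected with substrate-free controls. kcat is in min⁻¹ and apparent Km in M.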
# Sulfotransferase 1A1, sequence (P17988 whole entry): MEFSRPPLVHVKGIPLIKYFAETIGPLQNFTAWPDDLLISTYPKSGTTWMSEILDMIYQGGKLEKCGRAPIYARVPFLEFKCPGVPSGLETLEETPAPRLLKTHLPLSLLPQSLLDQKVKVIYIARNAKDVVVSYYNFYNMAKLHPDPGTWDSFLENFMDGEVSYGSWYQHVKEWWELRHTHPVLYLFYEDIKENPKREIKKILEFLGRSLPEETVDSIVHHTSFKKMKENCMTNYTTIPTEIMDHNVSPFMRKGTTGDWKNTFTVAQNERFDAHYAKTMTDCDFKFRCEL
row,Compound,Ratio
1,CCc1ccc(O)cc1,1390
2,O=[N+]([O-])c1ccc(CO)cc1 [PARANITROBENZYL ALCOHOL],3.5
3,CCCCCC[C@H](O)c1ccccc1,8.8
4,CC(=O)Nc1ccc(O)cc1 [ACETAMINOPHEN],66.7
5,ONc1ccccc1,6.3
6,Cc1ccc(CO)cc1,28.7
7,CCN(O)c1ccccc1,14.2
8,Oc1ccccc1 [PHENOL],625
9,Oc1ccc2ccccc2c1 [BETANAPHTHOL],4790
10,OCc1c[nH]c2ccccc12 [INDOLE-3-CARBINOL],38.9
11,CCCc1ccc(CO)cc1,151
12,CCCCCCc1ccc(CO)cc1,109
13,OCc1ccc2ccccc2c1,101
14,CC(C)[C@H](O)c1ccccc1,0.2
15,CCCCCc1ccc(CO)cc1,185
16,ONc1ccc(Cl)cc1,45.6
17,OCc1cccc2ccccc12,29.4
18,CCCc1ccc(O)cc1,2410
19,OC1CCCc2ccccc21 (stereo not drawn),32.4
20,C[C@@H](O)c1ccccc1,0.4
21,COC(=O)[C@@H](N)Cc1ccc(O)cc1 [TYROSINE METHYL ESTER],3
22,O=[N+]([O-])c1ccc(O)c(Cl)c1,190

row,Compound,Ratio
1,CCCCCCCCCc1ccc(O)cc1 [4-NONYLPHENOL],28.3
2,OCc1ccoc1,0.4
3,CN[C@@H](C)C(O)c1ccccc1 (stereo partly drawn),0.1
4,CCCCCCCc1ccc(CO)cc1,11
5,CN(O)c1ccccc1,24.2
6,CCCCc1ccc(CO)cc1,147
7,CCCCCCCc1ccc(O)cc1,73.4
8,C[C@H](O)c1ccccc1,4.6
9,Oc1ccc(-c2ccccc2)cc1,79.1
10,CN[C@H](C)[C@H](O)c1ccccc1,0.1
11,CC[C@H](O)c1ccccc1,1.4
12,CCCCc1ccc(O)cc1,2230
13,Cc1ccc(O)cc1 [p-CRESOL],1080
14,CCCCCc1ccc(O)cc1,784
15,CCCCC[C@H](O)c1ccccc1,10.2
16,CCC[C@H](O)c1ccccc1,0.8
17,Oc1ccc(C23C[C@H]4C[C@@H](C2)C[C@@H](C3)C4)cc1,1600
18,OCc1ccccc1 [BENZYL ALCOHOL],20.7
19,O=C(CBr)Nc1ccc(O)cc1,146
20,CCCC[C@H](O)c1ccccc1,103
21,CCCN(O)c1ccccc1,20.8
